Assay [1] has as its system Planktothrix agardhii. The experiment in a line: Antialgal activity against Planktothrix agardhii assessed as lowest observed effect concentration measured for 4 days. Format: functional. The gist of the method: (§1)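 Cyanobacteria (O. perornata, O. agardhii, Pseudanabaena LW397) and the green alga S. capricornutum were each maintained in continuous steady-state culture. Compound in dichloromethane was dried in quartz 96-well plates, then 200 µL culture was added. Final concentrations were 0.1, 1.0, 10.0 and 100.0 µM, in triplicate, and experiments were repeated. Plates were held at 29 °C under continuous light, and A650 was read every 24 h for 4 days. LOEC, LCIC and 96-h IC50 were taken from mean absorbance graphs.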

Assay [2] deals with Planktothrix perornata. The assay is described as follows: Antialgal activity against Oscillatoria perornata assessed as lowest observed effect concentration measured for 4 days. Format: functional. The gist of the method:
as §1

The test system of assay [3] is Planktothrix perornata. The experiment in a line: Antialgal activity against Oscillatoria perornata assessed as lowest complete inhibition concentration measured for 4 daysos. It counts as functional. The gist of the method: as §1
Assay [4] relates to Phomopsis obscurans. The experiment in a line: Antifungal activity against Phomopsis obscurans assessed as growth inhibition at 50 uM measured at 120 hr by 96-well microtiter assay. It counts as functional. As to conditions: Paraphomopsis obscurans. An outline of the steps:
(§2)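 Filamentous-fungus broth microdilution in 96 wells, adapted from NCCLS M27A, with benomyl, azoxystrobin and captan as standards. Conidia came from 7–10-day PDA cultures, were filtered and set to 1.0 × 10^6 conidia/mL by A625 standard curve. Compounds were tested at 50.0, 100.0 and 150.0 µM. Growth was read as A620 at 0, 24, 48 and 72 h, plus 120 h for Phomopsis species. Percent inhibition was pooled from two experiments.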

The next assay deals with Colletotrichum acutatum. The assay is described as follows: Antifungal activity against Colletotrichum acutatum assessed as growth inhibition at 50 to 150 uM measured up to 72 hr by 96-well microtiter assay. It counts as functional, organism-based. An outline of the steps: as §2
Assay [5] has as its system Colletotrichum gloeosporioides. The assay is described as follows: Antifungal activity against Colletotrichum gloeosporioides assessed as growth inhibition at 50 to 150 uM measured up to 72 hr by 96-well microtiter assay. It counts as functional, organism-based. The gist of the method:
as §2

The subject of another assay is Diaporthe ampelina. The assay is described as follows: Antifungal activity against Diaporthe ampelina assessed as growth inhibition at 50 to 150 uM measured up to 120 hr by 96-well microtiter assay. Format: functional, organism-based. The gist of the method:
as §2

The test system of a further assay is Colletotrichum fragariae. The experiment in a line: Antifungal activity against Colletotrichum fragariae assessed as growth inhibition at 50 to 150 uM measured up to 72 hr by 96-well microtiter assay. It counts as functional, organism-based. An outline of the steps:
as §2

The subject of assay [6] is Phomopsis obscurans. The assay is described as follows: Antifungal activity against Phomopsis obscurans assessed as growth inhibition at 50 to 150 uM measured up to 120 hr by 96-well microtiter assay. To be noted: Paraphomopsis obscurans. It counts as functional, organism-based. An outline of the steps: as §2
A further assay deals with Fusarium oxysporum. The assay is described as follows: Antifungal activity against Fusarium oxysporum assessed as growth inhibition at 50 to 150 uM measured up to 72 hr by 96-well microtiter assay. Format: functional, organism-based. An outline of the steps: as §2
In assay [7] the test system is Selenastrum capricornutum. The assay is described as follows: Antialgal activity against Selenastrum capricornutum assessed as lowest complete inhibition concentration measured for 4 days. It counts as functional. The gist of the method:
as §1

The subject of assay [8] is Selenastrum capricornutum. The experiment in a line: Antialgal activity against Selenastrum capricornutum assessed as lowest observed effect concentration measured for 4 days. Format: functional. An outline of the steps:
as §1

Assay [9] concerns Pseudanabaena sp. The assay is described as follows: Antialgal activity against Pseudanabaena sp. LW397 assessed as lowest complete inhibition concentration measured for 4 days. Format: functional. The gist of the method: as §1
Assay [10] relates to Pseudanabaena sp. The assay is described as follows: Antialgal activity against Pseudanabaena sp. LW397 assessed as lowest observed effect concentration measured for 4 days. Format: functional. An outline of the steps:
as §1

Assay [11] deals with Planktothrix agardhii. The experiment in a line: Antialgal activity against Planktothrix agardhii assessed as lowest complete inhibition concentration measured for 4 days. It counts as functional. An outline of the steps: as §1
Assay [12] concerns Phomopsis obscurans. The experiment in a line: Antifungal activity against Phomopsis obscurans assessed as growth inhibition at 50 uM measured at 120 hr by 96-well microtiter assay. To be noted: Paraphomopsis obscurans.
Assay [13] has as its system Planktothrix perornata. The assay is described as follows: Antialgal activity against Oscillatoria perornata assessed as inhibition measured for 96 hr. It counts as functional, organism-based. An outline of the steps:
as §1

The subject of assay [14] is Selenastrum capricornutum. The experiment in a line: Antialgal activity against Selenastrum capricornutum assessed as inhibition measured for 96 hr. It counts as functional, organism-based. An outline of the steps: as §1
The subject of assay [15] is Colletotrichum gloeosporioides. The experiment in a line: Antifungal activity against Colletotrichum gloeosporioides assessed as growth inhibition at 150 µM measured at 72 hr by 96-well microtiter assay.
Assay [16] relates to Colletotrichum gloeosporioides. The experiment in a line: Antifungal activity against Colletotrichum gloeosporioides assessed as growth inhibition at 150 µM measured at 48 hr by 96-well microtiter assay.
Another assay relates to Botrytis cinerea. The experiment in a line: Antifungal activity against Botryotinia fuckeliana assessed as growth inhibition at 50 to 150 uM measured up to 72 hr by 96-well microtiter assay. It counts as functional, organism-based. An outline of the steps:
as §2

Assay [17] deals with Pseudanabaena sp. The experiment in a line: Antialgal activity against Pseudanabaena sp. LW397 assessed as inhibition measured for 96 hr. It counts as functional, organism-based. As to conditions: LW397, 96 h. An outline of the steps:
as §1

Structures are written as SMILES. Calls of active or inactive are those of the source. The calls are words filed in the database; no cut-off is given here.

The text below walks through data of ChEMBL document CHEMBL3044785, “Isolation and identification of antifungal and antialgal alkaloids from Haplophyllum sieversii” (J Agric Food Chem, 2005).

As a reminder, the inhibition is the change of the read-out against control, counted positive when it falls. As to `COc1ccc([C@H]2OC[C@H]3[C@@H]2CO[C@@H]3c2ccc(OC)c(OC)c2)cc1OC` [(+)-EUDESMIN], the Activity was over 100 µM with Planktothrix agardhii [1]; 10 µM with Planktothrix perornata [2]; over 100 µM with Planktothrix perornata [3]; over 100 µM in assay [7]; 100 µM in assay [8]; 100 µM in the assay on Pseudanabaena sp. [9]. Besides, the Activity with Pseudanabaena sp. [10] was 100 µM; with Planktothrix agardhii [11] it was over 100 µM. Moreover, the inhibition at 50 µM in the assay with Phomopsis obscurans [4] and with Phomopsis obscurans [12] was over 80% in each case. The “growth inhibition (GI)” value (in the assay on Colletotrichum acutatum; in [5]; in the assay with Diaporthe ampelina; in the assay on Colletotrichum fragariae; in the assay with Phomopsis obscurans [6]; in the assay on Fusarium oxysporum) was “Active” each time.

For `COc1c2ccoc2nc2c(OC)c(OCC3OC3(C)C)ccc12` (centres undefined) [ANHYDROEVOXINE], the inhibition at 50 µM in the assay on Phomopsis obscurans [4] and in the assay on Phomopsis obscurans [12] was over 80% in each case. Further, the “growth inhibition (GI)” value (in the assay with Colletotrichum acutatum; in [5]; in the assay with Diaporthe ampelina; with Colletotrichum fragariae; with Phomopsis obscurans [6]; in the assay on Fusarium oxysporum) was “Active” throughout.

The term IC50 denotes the concentration that gives 50% inhibition. Regarding `CC1(C)C=Cc2c(O)nc3ccccc3c2O1` [FLINDERSINE], the Activity with Planktothrix agardhii [1] is over 100 µM; in the assay with Planktothrix perornata [2] it was 10 µM; with Planktothrix perornata [3], 100 µM; in assay [7], 100 µM; in [8], 10 µM; in the assay with Pseudanabaena sp. [9], over 100 µM. In addition, the Activity in the assay with Pseudanabaena sp. [10] and in the assay on Planktothrix agardhii [11] was over 100 µM in each case. Moreover, the IC50 in the assay with Planktothrix perornata [13] was 15.9 µM; in assay [14], 17.8 µM. Moreover, the inhibition at 50 µM in the assay on Phomopsis obscurans [4] and in the assay with Phomopsis obscurans [12] was over 80% throughout. For the same compound, the “growth inhibition (GI)” value (in the assay on Colletotrichum acutatum; in assay [5]; in the assay on Diaporthe ampelina; with Colletotrichum fragariae; with Phomopsis obscurans [6]; in the assay with Fusarium oxysporum) was “Active” throughout. The results for the “inhibition (INH)” value in assay [15] and in assay [16] were under 40% and over 65%, respectively.

In the case of `COc1ccc2[nH]c(=O)c3c(c2c1)OC(C)(C)C=C3` [HAPLAMINE], the Activity is over 100 µM with Planktothrix agardhii [1]; 1 µM with Planktothrix perornata [2]; 10 µM in the assay on Planktothrix perornata [3]; 100 µM in assay [7]; 10 µM in [8]; 100 µM in the assay on Pseudanabaena sp. [9]. Besides, the results for the Activity in the assay on Pseudanabaena sp. [10] and in the assay on Planktothrix agardhii [11] were 1 µM and over 100 µM, respectively. Moreover, the IC50 turned out to be 1.8 µM in the assay with Planktothrix perornata [13], 15.9 µM in assay [14] and 2 µM in the assay on Pseudanabaena sp. [17]. Besides, the inhibition at 50 µM in the assay with Phomopsis obscurans [4] and in the assay with Phomopsis obscurans [12] was over 80% throughout. Moreover, the “growth inhibition (GI)” value (with Botrytis cinerea; with Colletotrichum acutatum; in assay [5]; in the assay on Diaporthe ampelina; with Colletotrichum fragariae; with Phomopsis obscurans [6]) was “Active” throughout. The “growth inhibition (GI)” value with Fusarium oxysporum was “Active”.
